In ChEMBL document CHEMBL3120060, “Synthesis, in vitro anticancer evaluation and in silico studies of novel imidazo[2,1-b]thiazole derivatives bearing pyrazole moieties” (2014):

Columns and labels:
Type in all cases: functional
SNB-19 = assay: Cytotoxicity against human SNB19 cells assessed as cell growth at 10 uM after 48 hrs by SRB assay; conditions: SNB-19, 48 h, read-out: Activity
Summary of the method: (§1)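 NCI-60 single-dose screen. Cell lines grown in RPMI 1640 with 5% FBS and 2 mM L-glutamine, plated at 5000–40,000 cells/well according to doubling time, then preincubated 24 h at 37 °C in 5% CO2. Compounds dissolved in DMSO, tested at 10^-5 M for 48 h. Adherent cells fixed with cold TCA (10% final) and stained with 0.4% SRB in 1% acetic acid. Growth expressed as percent of untreated control.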

SF-268 = assay: Cytotoxicity against human SF268 cells assessed as cell growth at 10 uM after 48 hrs by SRB assay; conditions: SF-268, 48 h, read-out: Activity; summary of the method: as §1
SW-620 = assay: Cytotoxicity against human SW620 cells assessed as cell growth at 10 uM after 48 hrs by SRB assay; conditions: SW-620, 48 h, read-out: Activity
Summary of the method: (§2)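 NCI-60 single-dose screen at 10^-5 M. Adherent lines are grown in RPMI 1640 with 5% FBS and 2 mM L-glutamine, seeded at 5000–40,000 cells/well by doubling time, and preincubated 24 h at 37 °C in 5% CO2. Drug is added from DMSO stock diluted in medium, then 48 h. Cells are fixed in cold TCA (final 10%) for 60 min and stained with 0.4% SRB in 1% acetic acid. Growth is expressed as % of untreated control using time-zero plates.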

HT-29 = assay: Cytotoxicity against human HT-29 cells assessed as cell growth at 10 uM after 48 hrs by SRB assay; conditions: HT-29, 48 h, read-out: Activity; summary of the method: as §1
HCT-116 = assay: Cytotoxicity against human HCT116 cells assessed as cell growth at 10 uM after 48 hrs by SRB assay; conditions: HCT-116, 48 h, read-out: Activity; summary of the method: as §1
COLO 205 = assay: Cytotoxicity against human COLO205 cells assessed as cell growth at 10 uM after 48 hrs by SRB assay; conditions: COLO 205, 48 h, read-out: Activity; summary of the method: as §1
NCI-H522 = assay: Cytotoxicity against human NCI-H522 cells assessed as cell growth at 10 uM after 48 hrs by SRB assay; conditions: NCI-H522, 48 h, read-out: Activity; summary of the method: as §1
NCI-H460 = assay: Cytotoxicity against human NCI-H460 cells assessed as cell growth at 10 uM after 48 hrs by SRB assay; conditions: NCI-H460, 48 h, read-out: Activity; summary of the method: as §1
NCI-H322M = assay: Cytotoxicity against human NCI-H322M cells assessed as cell growth at 10 uM after 48 hrs by SRB assay; conditions: read-out: Activity; summary of the method: as §1
NCI-H23 = assay: Cytotoxicity against human NCI-H23 cells assessed as cell growth at 10 uM after 48 hrs by SRB assay; conditions: NCI-H23, 48 h, read-out: Activity; summary of the method: as §1
NCI-H226 = assay: Cytotoxicity against human NCI-H226 cells assessed as cell growth at 10 uM after 48 hrs by SRB assay; conditions: NCI-H226, 48 h, read-out: Activity; summary of the method: as §1
HOP-92 = assay: Cytotoxicity against human HOP92 cells assessed as cell growth at 10 uM after 48 hrs by SRB assay; conditions: HOP-92, 48 h, read-out: Activity; summary of the method: as §1
HOP-62 = assay: Cytotoxicity against human HOP62 cells assessed as cell growth at 10 uM after 48 hrs by SRB assay; conditions: HOP-62, 48 h, read-out: Activity; summary of the method: as §1
A549 = assay: Cytotoxicity against human A549 cells assessed as cell growth at 10 uM after 48 hrs by SRB assay; conditions: A549, 48 h, read-out: Activity; summary of the method: as §1
HL-60(TB) = assay: Cytotoxicity against human HL-60(TB) cells assessed as cell growth at 10 uM after 48 hrs by SRB assay; conditions: HL-60, 48 h, read-out: Activity
Summary of the method: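 NCI-60 single-dose screen: cells grown in RPMI 1640 with 5% FBS and 2 mM L-glutamine, plated at 5000–40,000 cells/well, preincubated 24 h at 37 °C, 5% CO2. Compound dissolved in DMSO, tested at 10^-5 M for 48 h. Cells TCA-fixed, sulforhodamine B stained. Growth expressed as percent of untreated control, referenced to time-zero plates.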

CCRF-CEM = assay: Cytotoxicity against human CCRF-CEM cells assessed as cell growth at 10 uM after 48 hrs by SRB assay; conditions: read-out: Activity; summary of the method: as §1
MDA-MB-468 = assay: Cytotoxicity against human MDA-MB-468 cells assessed as cell growth at 10 uM after 48 hrs by SRB assay; conditions: MDA-MB-468, 48 h, read-out: Activity; summary of the method: as §1
T47D = assay: Cytotoxicity against human T47D cells assessed as cell growth at 10 uM after 48 hrs by SRB assay; conditions: read-out: Activity; summary of the method: as §2
BT-549 = assay: Cytotoxicity against human BT549 cells assessed as cell growth at 10 uM after 48 hrs by SRB assay; conditions: BT-549, 48 h, read-out: Activity; summary of the method: as §1
MDA-MB-231 = assay: Cytotoxicity against human MDA-MB-231 cells assessed as cell growth at 10 uM after 48 hrs by SRB assay; conditions: MDA-MB-231, 48 h, read-out: Activity; summary of the method: as §1
MCF7 = assay: Cytotoxicity against human MCF7 cells assessed as cell growth at 10 uM after 48 hrs by SRB assay; conditions: MCF7, 48 h, read-out: Activity; summary of the method: as §1
PC-3 = assay: Cytotoxicity against human PC3 cells assessed as cell growth at 10 uM after 48 hrs by SRB assay; conditions: PC-3, 48 h, read-out: Activity; summary of the method: as §1
SN12C = assay: Cytotoxicity against human SN12C cells assessed as cell growth at 10 uM after 48 hrs by SRB assay; conditions: read-out: Activity; summary of the method: as §1
ACHN = assay: Cytotoxicity against human ACHN cells assessed as cell growth at 10 uM after 48 hrs by SRB assay; conditions: read-out: Activity; summary of the method: as §1
SK-OV-3 = assay: Cytotoxicity against human SKOV3 cells assessed as cell growth at 10 uM after 48 hrs by SRB assay; conditions: SK-OV-3, 48 h, read-out: Activity; summary of the method: as §1
[1] = Cytotoxicity against human OVCAR5 cells assessed as cell growth at 10 uM after 48 hrs by SRB assay; conditions: OVCAR-5, 48 h, read-out: Activity; summary of the method: as §1
UACC-62 = assay: Cytotoxicity against human UACC62 cells assessed as cell growth at 10 uM after 48 hrs by SRB assay; conditions: UACC-62, 48 h, read-out: Activity; summary of the method: as §2
SK-MEL-5 = assay: Cytotoxicity against human SK-MEL-5 cells assessed as cell growth at 10 uM after 48 hrs by SRB assay; conditions: SK-MEL-5, 48 h, read-out: Activity; summary of the method: as §1
SK-MEL-2 = assay: Cytotoxicity against human SK-MEL-2 cells assessed as cell growth at 10 uM after 48 hrs by SRB assay; conditions: SK-MEL-2, 48 h, read-out: Activity; summary of the method: as §1
MDA-MB-435 = assay: Cytotoxicity against human MDA-MB-435 cells assessed as cell growth at 10 uM after 48 hrs by SRB assay; conditions: MDA-MB-435, 48 h, read-out: Activity; summary of the method: as §1

Structure (SMILES) | growth at 10 µM (SNB-19) | growth at 10 µM (SF-268) | growth at 10 µM (SW-620) | growth at 10 µM (HT-29) | growth at 10 µM (HCT-116) | growth at 10 µM (COLO 205) | growth at 10 µM (NCI-H522) | growth at 10 µM (NCI-H460) | growth at 10 µM (NCI-H322M) | growth at 10 µM (NCI-H23) | growth at 10 µM (NCI-H226) | growth at 10 µM (HOP-92) | growth at 10 µM (HOP-62) | growth at 10 µM (A549) | growth at 10 µM (HL-60(TB)) | growth at 10 µM (CCRF-CEM) | growth at 10 µM (MDA-MB-468) | growth at 10 µM (T47D) | growth at 10 µM (BT-549) | growth at 10 µM (MDA-MB-231) | other results
O=C1CC(=O)N(c2cn3c(-c4ccccc4)csc3n2)N1 | 91% | 99.5% | 107% | 104% | 95.5% | 100% | 74.9% | 104% | 98.1% | 91.5% | 90% | 63.5% | 85.9% | 92.9% | 120% | 98.7% | 102% | 82.7% | 97.6% | 85.7% | growth at 10 µM (MCF7): 85.8%; growth at 10 µM (PC-3): 76.4%; growth at 10 µM (SN12C): 92.2%; growth at 10 µM (ACHN): 81.5%; growth at 10 µM (SK-OV-3): 86.8%; growth at 10 µM [1]: 104%; growth at 10 µM (UACC-62): 85%; growth at 10 µM (SK-MEL-5): 89.6%; growth at 10 µM (SK-MEL-2): 102%; growth at 10 µM (MDA-MB-435): 99.9%
O=C1CN2C(c3ccc(Cl)cc3)=CSC2=N1 | 100% | 100% | 101% | 88.4% | 97.1% | 108% | 87.5% | 106% | 93.8% | 104% | 110% | 111% | 107% | 92.5% | 94.2% | 91.5% | 106% | 92.1% | 89% | 102% | growth at 10 µM (MCF7): 90.9%; growth at 10 µM (PC-3): 101%; growth at 10 µM (SN12C): 94.9%; growth at 10 µM (ACHN): 95%; growth at 10 µM (SK-OV-3): 98.2%; growth at 10 µM [1]: 97%; growth at 10 µM (UACC-62): 88.7%; growth at 10 µM (SK-MEL-5): 105%; growth at 10 µM (SK-MEL-2): 98.2%; growth at 10 µM (MDA-MB-435): 87.8%
O=C1CN2C(c3ccccc3)=CSC2=N1 | 99.7% | 110% | 94.8% | 109% | 97.6% | 102% | 94.3% | 105% | 116% | 94.9% | 102% | 78% | 93.6% | 98.3% | 114% | 96.3% | 106% | 84.4% | 112% | 96.7% | growth at 10 µM (MCF7): 88.5%; growth at 10 µM (PC-3): 82.4%; growth at 10 µM (SN12C): 91.5%; growth at 10 µM (ACHN): 97.9%; growth at 10 µM (SK-OV-3): 89.5%; growth at 10 µM [1]: 113%; growth at 10 µM (UACC-62): 90.3%; growth at 10 µM (SK-MEL-5): 99.8%; growth at 10 µM (SK-MEL-2): 114%; growth at 10 µM (MDA-MB-435): 95.1%
